Where a name gives a salt, the structure may show the parent alone. Calls of active or inactive are those of the source. No cut-off for these calls is given here.
Assays:
cells = assay type: functional, cell-based; details: Homo sapiens, GIST882, 96 h
Nucleic Acid [1] = experiment: Binding affinity to human telomeric (5'-FAM-GGGTTAGGGTTAGGGTTAGGG-TAMRA-3') DNA assessed as concentration required to cause half maximal change in melting temperature by FRET-melting assay (reference value: 59.4 degC); assay type: nucleic-acid assay
Method in brief: (§1)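 Dual FAM/TAMRA-labelled oligonucleotides diluted in 60 mM potassium cacodylate, pH 7.4, annealed at 400 nM (94 °C for 10 min, cooled to room temperature at 0.1 °C/min), then mixed 1:1 with ligand solution to 200 nM DNA final. Melting read with excitation at 483 nm and emission at 533 nm, in triplicate. ΔTm taken across a range of ligand concentrations, with the ligand level giving half-maximal ΔTm also derived.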

Nucleic Acid [2] = experiment: Binding affinity to double stranded-DNA (50-FAM-TAT AGC TAT A-HEG-TAT AGC TAT A-TAMRA-30) assessed as change in melting temperature at 1 uM by FRET-melting assay (reference value: 62.7 degC); assay type: nucleic-acid assay
Method in brief: as §1

Nucleic Acid [3] = experiment: Binding affinity to human c-KIT2 (5'-FAM-GGGCGGGCGCGAGGGAGGGG-TAMRA-3') DNA assessed as concentration required to cause half maximal change in melting temperature by FRET-melting assay (reference value: 72.7 degC); assay type: nucleic-acid assay
Method in brief: as §1

HT-29 = experiment: cells; assay type: functional, cell-based; details: Homo sapiens, HT-29, 96 h
Nucleic Acid [4] = experiment: Binding affinity to human c-KIT1 (5'-FAM-GGGAGGGCGCTGGGAGGAGGG-TAMRA-3') DNA assessed as change in melting temperature at 1 uM by FRET-melting assay (reference value: 54.4 degC); assay type: nucleic-acid assay
Method in brief: as §1

Nucleic Acid [5] = experiment: Binding affinity to double stranded-DNA (50-FAM-TAT AGC TAT A-HEG-TAT AGC TAT A-TAMRA-30) assessed as concentration required to cause half maximal change in melting temperature by FRET-melting assay (reference value: 62.7 degC); assay type: nucleic-acid assay
Method in brief: as §1

Nucleic Acid [6] = experiment: Binding affinity to human c-KIT2 (5'-FAM-GGGCGGGCGCGAGGGAGGGG-TAMRA-3') DNA assessed as change in melting temperature at 1 uM by FRET-melting assay (reference value: 72.7 degC); assay type: nucleic-acid assay
Method in brief: as §1

Nucleic Acid [7] = experiment: Binding affinity to human c-KIT1 (5'-FAM-GGGAGGGCGCTGGGAGGAGGG-TAMRA-3') DNA assessed as concentration required to cause half maximal change in melting temperature by FRET-melting assay (reference value: 54.4 degC); assay type: nucleic-acid assay
Method in brief: as §1

Nucleic Acid [8] = experiment: Binding affinity to human telomeric (5'-FAM-GGGTTAGGGTTAGGGTTAGGG-TAMRA-3') DNA assessed as change in melting temperature at 1 uM by FRET-melting assay (reference value: 59.4 degC); assay type: nucleic-acid assay
Method in brief: as §1

[9] = biological target: Mast/stem cell growth factor receptor Kit (Homo sapiens) (UniProt P10721); experiment: Inhibition of c-Kit protein expression in human GIST882 cells after 24 hrs by immunoblotting; assay type: functional, cell-based
Sequence of Mast/stem cell growth factor receptor Kit (Homo sapiens) (P10721 whole entry): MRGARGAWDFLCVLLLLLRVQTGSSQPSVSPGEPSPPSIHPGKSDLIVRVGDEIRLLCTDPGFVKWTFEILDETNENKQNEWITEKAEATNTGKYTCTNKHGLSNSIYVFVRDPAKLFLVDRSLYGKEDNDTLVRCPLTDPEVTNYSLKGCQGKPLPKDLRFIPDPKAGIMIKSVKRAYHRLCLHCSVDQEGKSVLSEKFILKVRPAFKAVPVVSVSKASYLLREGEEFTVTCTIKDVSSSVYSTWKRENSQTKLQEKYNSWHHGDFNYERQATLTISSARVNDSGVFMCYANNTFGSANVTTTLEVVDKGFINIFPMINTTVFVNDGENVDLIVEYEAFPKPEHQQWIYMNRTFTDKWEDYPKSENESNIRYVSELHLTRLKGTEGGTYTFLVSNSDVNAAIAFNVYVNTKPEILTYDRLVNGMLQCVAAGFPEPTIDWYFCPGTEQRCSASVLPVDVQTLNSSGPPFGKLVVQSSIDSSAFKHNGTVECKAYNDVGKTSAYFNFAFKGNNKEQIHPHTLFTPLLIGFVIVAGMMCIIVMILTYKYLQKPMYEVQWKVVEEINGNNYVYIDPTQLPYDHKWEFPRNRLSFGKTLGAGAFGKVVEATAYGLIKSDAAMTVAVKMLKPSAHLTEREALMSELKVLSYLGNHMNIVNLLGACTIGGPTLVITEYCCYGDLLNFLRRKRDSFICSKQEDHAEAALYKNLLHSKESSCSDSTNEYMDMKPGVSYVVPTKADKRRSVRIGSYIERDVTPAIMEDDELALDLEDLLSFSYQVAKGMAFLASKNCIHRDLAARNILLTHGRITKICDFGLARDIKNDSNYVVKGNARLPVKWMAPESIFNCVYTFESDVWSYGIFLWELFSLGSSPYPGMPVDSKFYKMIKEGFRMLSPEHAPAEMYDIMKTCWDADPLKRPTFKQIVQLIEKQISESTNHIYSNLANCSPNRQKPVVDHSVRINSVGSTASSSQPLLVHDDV
Method in brief: (§2)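 GIST882 cells (1 × 10^6 per T25 flask) treated 24 h with 0.8, 4 or 20 μM ligand, or DMSO control. Lysed in RIPA buffer with protease and phosphatase inhibitors; 10–20 μg protein run on 8–16% SDS-PAGE, transferred to nitrocellulose and probed with anti-KIT. β-actin used as loading control; enhanced-luminescence detection.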

[10] = biological target: Mast/stem cell growth factor receptor Kit (Homo sapiens) (UniProt P10721); experiment: Inhibition of c-Kit mRNA expression in human GIST882 cells at 4 uM after 24 hrs by […] RT-PCR analysis relative to control; assay type: functional, cell-based
Method in brief: (§3)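 GIST882 cells grown in RPMI 1640 with 10% FBS. 1 × 10^6 cells seeded in T25 flasks and treated 24 h with 0.8, 4 or 20 μM ligand, or DMSO control. Total RNA extracted; cDNA made from 1 μg RNA with oligo dT (55 °C, 1 h). qPCR annealing at 64 °C, single amplicon checked by melt curve. KIT mRNA normalised to β-actin or YWHAZ and given as % of control. Two independent experiments, each in triplicate.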

[11] = Toxicity in human GIST882 cells expressing c-Kit at 20 uM after 24 hrs; assay type: cell-based; details: gist882, 24 h
[12] = biological target: Mast/stem cell growth factor receptor Kit (Homo sapiens) (UniProt P10721); experiment: Inhibition of c-Kit mRNA expression in human GIST882 cells after 24 hrs by […] RT-PCR analysis; assay type: functional, cell-based
Method in brief: as §3

[13] = biological target: Mast/stem cell growth factor receptor Kit (Homo sapiens) (UniProt P10721); experiment: Inhibition of c-Kit mRNA expression in human GIST882 cells at 20 uM after 24 hrs by […] RT-PCR analysis relative to control; assay type: functional, cell-based
Method in brief: as §3

[14] = biological target: Mast/stem cell growth factor receptor Kit (Homo sapiens) (UniProt P10721); experiment: Inhibition of c-Kit protein expression in human GIST882 cells at 20 uM after 24 hrs by immunoblotting; assay type: functional, cell-based
Method in brief: as §2

SMILES	IC50 (cells) [µM]	Activity (Nucleic Acid [1]) [µM]	deltaTm (Nucleic Acid [2]) [K]	Activity (Nucleic Acid [3]) [µM]	IC50 (HT-29) [µM]	deltaTm (Nucleic Acid [4]) [K]	Activity (Nucleic Acid [5]) [µM]	deltaTm (Nucleic Acid [6]) [K]	Activity (Nucleic Acid [7]) [µM]	deltaTm (Nucleic Acid [8]) [K]	inhibition [9]	inhibition [10] [%]	Activity [11]	inhibition [12]	inhibition [13] [%]	inhibition [14]
Cc1ccc(NC(=O)c2ccc(CN3CCN(C)CC3)cc2)cc1Nc1nccc(-c2cccnc2)n1 [IMATINIB MESYLATE]	1.7															
O=C1c2ccccc2-c2c1c1ccccc1c(=O)n2CCCN1CCOCC1	> 50	> 10	0.6	4.4	> 50	8.7	> 10	3.9	8.9	4.8						
O=C1c2ccccc2-c2c1c1ccccc1c(=O)n2CCCn1ccnc1	23	> 10	0	0.62	2.2	11.7	> 10	13.2	> 10	6.3						
O=C1c2ccccc2-c2c1c1ccccc1c(=O)n2CCCN1CCCC1	5	1.63	4	0.72	0.4	23.7	9	14.4	0.93	14.4						
CN(C)CCCn1c2c(c3ccccc3c1=O)C(=O)c1ccccc1-2.Cl	4.1	1.6	3.9	0.69	0.3	20.1	> 10	13	0.95	13	Dose-dependent effect	67	Toxic	Dose-dependent effect	89	Active
CN1CCN(CCCn2c3c(c4ccccc4c2=O)C(=O)c2ccccc2-3)CC1	13.9	0.98	1.7	0.84	0.7	25.9	> 10	12.2	0.59	17.6						
